Measured values: ChEMBL document CHEMBL1155442, “Click chemistry approach to new N-substituted aminocyclitols as potential pharmacological chaperones for Gaucher disease” (J Med Chem, 2010)
The source made the active and inactive calls. The rule behind the calls is not given here.

Assays:
[1] = Dissociation constant, pKa of the compound; type: physicochemical
[2] = molecular target: T1, Lysosomal acid glucosylceramidase (Homo sapiens) (UniProt P04062); test: Binding affinity to recombinant beta-glucocerebrosidase assessed as enzymatic activity at 150 uM after 20 mins by thermal stabilization assay relative to control
T1 sequence (whole entry): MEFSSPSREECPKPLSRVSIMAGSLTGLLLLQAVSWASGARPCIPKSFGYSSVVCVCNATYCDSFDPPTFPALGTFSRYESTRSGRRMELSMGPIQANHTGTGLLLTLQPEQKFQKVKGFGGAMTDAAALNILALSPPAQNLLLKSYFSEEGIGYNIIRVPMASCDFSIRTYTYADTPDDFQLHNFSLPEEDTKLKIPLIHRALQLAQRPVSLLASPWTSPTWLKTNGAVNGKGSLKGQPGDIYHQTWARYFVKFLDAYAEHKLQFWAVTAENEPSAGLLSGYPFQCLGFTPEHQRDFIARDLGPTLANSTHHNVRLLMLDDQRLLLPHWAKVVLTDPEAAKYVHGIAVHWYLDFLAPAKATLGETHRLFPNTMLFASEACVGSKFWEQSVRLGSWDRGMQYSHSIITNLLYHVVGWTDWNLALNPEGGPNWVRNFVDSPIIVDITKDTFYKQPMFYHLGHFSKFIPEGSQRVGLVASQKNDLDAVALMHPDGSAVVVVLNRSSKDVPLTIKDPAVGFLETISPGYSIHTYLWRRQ

[3] = molecular target: T2, Lysosomal acid glucosylceramidase (Homo sapiens, UniProt P04062); test: Inhibition of recombinant beta-glucocerebrosidase at pH 5.2 after 10 mins by fluorimetry
T2 sequence (P04062 whole entry): T1 sequence (whole entry)

[4] = molecular target: T1, Lysosomal acid glucosylceramidase (Homo sapiens); test: Binding affinity to recombinant beta-glucocerebrosidase assessed as enzymatic activity at 100 uM after 60 mins by thermal stabilization assay relative to control
[5] = molecular target: T1, Lysosomal acid glucosylceramidase (Homo sapiens); test: Binding affinity to recombinant beta-glucocerebrosidase assessed as enzymatic activity at 150 uM after 40 mins by thermal stabilization assay relative to control
[6] = molecular target: T1, Lysosomal acid glucosylceramidase (Homo sapiens); test: Binding affinity to recombinant beta-glucocerebrosidase assessed as enzymatic activity at 100 uM after 20 mins by thermal stabilization assay relative to control
[7] = molecular target: T3, Beta-galactosidase (Bos taurus) (UniProt Q58D55); test: Inhibition of bovine liver beta-galactosidase at 0.1 mM
T3 sequence (whole entry): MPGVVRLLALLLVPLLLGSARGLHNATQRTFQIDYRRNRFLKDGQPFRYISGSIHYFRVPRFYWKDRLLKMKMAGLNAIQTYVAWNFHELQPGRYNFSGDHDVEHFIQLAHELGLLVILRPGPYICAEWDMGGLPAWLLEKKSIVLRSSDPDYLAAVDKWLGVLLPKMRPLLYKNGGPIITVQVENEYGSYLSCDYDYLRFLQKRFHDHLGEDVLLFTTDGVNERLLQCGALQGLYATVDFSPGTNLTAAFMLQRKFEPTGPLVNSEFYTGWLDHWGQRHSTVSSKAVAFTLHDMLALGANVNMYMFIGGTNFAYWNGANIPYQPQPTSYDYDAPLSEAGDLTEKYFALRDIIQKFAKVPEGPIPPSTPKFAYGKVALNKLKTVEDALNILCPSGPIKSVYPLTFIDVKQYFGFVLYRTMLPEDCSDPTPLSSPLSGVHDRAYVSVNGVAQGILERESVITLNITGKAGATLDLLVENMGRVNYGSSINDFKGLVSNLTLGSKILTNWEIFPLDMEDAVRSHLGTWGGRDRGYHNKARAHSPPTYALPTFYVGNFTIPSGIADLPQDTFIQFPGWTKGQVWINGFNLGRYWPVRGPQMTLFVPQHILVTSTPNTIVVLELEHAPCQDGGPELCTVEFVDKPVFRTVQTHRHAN

[8] = molecular target: T1, Lysosomal acid glucosylceramidase (Homo sapiens); test: Binding affinity to recombinant beta-glucocerebrosidase assessed as enzymatic activity at 10 uM after 60 mins by thermal stabilization assay relative to control
Outline: (§1)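 Recombinant GCase (imiglucerase, 2 mg/mL aliquots) held at pH 7.4 and 48 °C with 0 (control) or 10–150 μM compound. At 20, 40 or 60 min, acetate-phosphate buffer (pH 5.0) and 4 mM 4-methylumbelliferyl β-D-glucoside in McIlvaine pH 5.2 added. Incubated 10 min at 37 °C with 0.1% Triton X-100 and 0.2% taurodeoxycholic acid. Stopped with glycine pH 10.6; 4-MU fluorescence read. Activity expressed relative to enzyme at 37 °C.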

Oryza sativa [9] = test: Inhibition of rice alpha-glucosidase at 0.1 mM
[10] = molecular target: T1, Lysosomal acid glucosylceramidase (Homo sapiens); test: Binding affinity to recombinant beta-glucocerebrosidase assessed as enzymatic activity at 10 uM after 40 mins by thermal stabilization assay relative to control; outline: as §1
[11] = molecular target: T1, Lysosomal acid glucosylceramidase (Homo sapiens); test: Binding affinity to recombinant beta-glucocerebrosidase assessed as enzymatic activity at 150 uM after 60 mins by thermal stabilization assay relative to control
Saccharomyces cerevisiae = test: Inhibition of yeast alpha-glucosidase at 0.1 mM
[12] = Selectivity index, ratio of CC50 for human fibroblast to Ki for beta-glucocerebrosidase
[13] = molecular target: T1, Lysosomal acid glucosylceramidase (Homo sapiens); test: Inhibition of beta-glucocerebrosidase in human fibroblast at 10 uM after 24 hrs by fluorescence assay
Outline: (§2)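 Wild-type human fibroblasts exposed to compound for 24 h (10, 20 or 50 μM, as listed) with 5 mM substrate. Cellular GCase activity then measured.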

[14] = molecular target: T1, Lysosomal acid glucosylceramidase (Homo sapiens); test: Binding affinity to recombinant beta-glucocerebrosidase assessed as enzymatic activity at 10 uM after 20 mins by thermal stabilization assay relative to control; outline: as §1
[15] = molecular target: T1, Lysosomal acid glucosylceramidase (Homo sapiens); test: Binding affinity to recombinant beta-glucocerebrosidase assessed as enzymatic activity at 50 uM after 60 mins by thermal stabilization assay relative to control
[16] = molecular target: T1, Lysosomal acid glucosylceramidase (Homo sapiens); test: Binding affinity to recombinant beta-glucocerebrosidase assessed as enzymatic activity at 25 uM after 40 mins by thermal stabilization assay relative to control; outline: as §1
Oryza sativa [17] = test: Inhibition of rice alpha-galactosidase at 0.1 mM
[18] = molecular target: T1, Lysosomal acid glucosylceramidase (Homo sapiens); test: Binding affinity to recombinant beta-glucocerebrosidase assessed as enzymatic activity at 50 uM after 40 mins by thermal stabilization assay relative to control
[19] = molecular target: T2, Lysosomal acid glucosylceramidase; test: Inhibition of recombinant beta-glucocerebrosidase after 10 mins by fluorimetry
Outline: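 Imiglucerase (0.1 mg/mL stock) in McIlvaine buffer, pH 5.2 or 7.4, with 0.2% sodium taurocholate and 0.1% Triton X-100. Preincubated 30 min at 37 °C with or without inhibitor. Then 4 mM 4-methylumbelliferyl-β-D-glucopyranoside added for 10 min at 37 °C. Stopped with glycine/NaOH pH 10.6; 4-MU read at ex 355/em 460 nm. IC50 from % activity vs log[I], at least five concentrations.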

[20] = molecular target: T1, Lysosomal acid glucosylceramidase (Homo sapiens); test: Inhibition of beta-glucocerebrosidase in human fibroblast at 50 uM after 24 hrs by fluorescence assay; outline: as §2
[21] = molecular target: T1, Lysosomal acid glucosylceramidase (Homo sapiens); test: Binding affinity to recombinant beta-glucocerebrosidase assessed as enzymatic activity at 25 uM after 20 mins by thermal stabilization assay relative to control; outline: as §1
[22] = molecular target: T1, Lysosomal acid glucosylceramidase (Homo sapiens); test: Binding affinity to recombinant beta-glucocerebrosidase assessed as enzymatic activity at 50 uM after 20 mins by thermal stabilization assay relative to control
[23] = molecular target: T1, Lysosomal acid glucosylceramidase (Homo sapiens); test: Binding affinity to recombinant beta-glucocerebrosidase assessed as enzymatic activity at 100 uM after 40 mins by thermal stabilization assay relative to control
[24] = molecular target: T2, Lysosomal acid glucosylceramidase; test: Competitive inhibition of beta-glucocerebrosidase at pH 5.2 by Lineweaver-Burke plot analysis
[25] = molecular target: T2, Lysosomal acid glucosylceramidase; test: Inhibition of recombinant beta-glucocerebrosidase at pH 7.4 after 10 mins by fluorimetry
[26] = molecular target: T1, Lysosomal acid glucosylceramidase (Homo sapiens); test: Inhibition of beta-glucocerebrosidase in human fibroblast at 20 uM after 24 hrs by fluorescence assay; outline: as §2
Prunus dulcis = test: Inhibition of sweet almond beta-glucosidase at 0.1 mM
[27] = Cytotoxicity against human fibroblast after 24 hrs by MTT assay; type: cell-based; conditions: human fibroblasts
[28] = molecular target: T1, Lysosomal acid glucosylceramidase (Homo sapiens); test: Binding affinity to recombinant beta-glucocerebrosidase assessed as enzymatic activity at 25 uM after 60 mins by thermal stabilization assay relative to control; outline: as §1
[29] = test system: Glucosylceramide synthase (Homo sapiens); test: Inhibition of glucosylceramide synthase in human A549 cells at 250 uM after 35 mins by fluorescence-coupled HPLC analysis
[30] = Cytotoxicity against human fibroblast at 300 uM after 24 hrs by MTT assay; type: cell-based
[31] = molecular target: T1, Lysosomal acid glucosylceramidase (Homo sapiens); conditions: 0.1 to 0.25 uM

| Structure (SMILES) | pKa [1] | fold change (FC) [2] | IC50 [3] | fold change (FC) [4] | fold change (FC) [5] | fold change (FC) [6] | inhibition [7] | inhibition (Oryza sativa [9]) | fold change (FC) [11] | inhibition (Saccharomyces cerevisiae) | fold change (FC) [15] | inhibition (Oryza sativa [17]) | fold change (FC) [18] | IC50 [19] | inhibition [20] | fold change (FC) [22] | fold change (FC) [23] | Ki [24] | IC50 [25] | inhibition (Prunus dulcis) | further results |
| --- | --- | --- | --- | --- | --- | --- | --- | --- | --- | --- | --- | --- | --- | --- | --- | --- | --- | --- | --- | --- | --- |
| CCCCCCCCCCCCn1cc(CN[C@H]2[C@H](O)[C@@H](O)[C@H](O)[C@@H](O)[C@@H]2O)nn1 | 7.1 | 3.21 | 30 nM | 28.7 | 11.5 | 3.41 | inactive | inactive | 26.2 | inactive | 24.9 | inactive | 10.9 | 30.2 nM | Toxic | 3.11 | 12.8 | 60 nM | 60 nM | inactive | fold change (FC) [8]: 18.7; fold change (FC) [10]: 8.48; Selectivity Index [12]: 916; inhibition [13]: 87%; fold change (FC) [14]: 2.65; fold change (FC) [16]: 9.42; fold change (FC) [21]: 2.97; inhibition [26]: 90%; CC50 at 24 h [27]: 55000 nM; fold change (FC) [28]: 23.2 |
| CCCCCCn1cc(CCCN[C@H]2[C@H](O)[C@@H](O)[C@H](O)[C@@H](O)[C@@H]2O)nn1 | 10.4 | – | 257000 nM | – | – | – | inactive | inactive | – | inactive | – | inactive | – | 257000 nM | < 5% | – | – | – | 44600 nM | inactive | inhibition [29]: 30%; Activity [30]: Non-toxic |
| CCCCCCCCCCCn1cc(CCN[C@H]2[C@H](O)[C@@H](O)[C@H](O)[C@@H](O)[C@@H]2O)nn1 | 9.1 | 2.5 | 25400 nM | 11.6 | 4.79 | 2.55 | inactive | inactive | 5.3 | inactive | 9.63 | inactive | 5.98 | 25700 nM | 50% | 2.43 | 6.7 | 20200 nM | 4900 nM | inactive | inhibition [29]: 30%; Activity [30]: Non-toxic |
| CCCCCCCCCCn1cc(CN[C@H]2[C@H](O)[C@@H](O)[C@H](O)[C@@H](O)[C@@H]2O)nn1 | 7.1 | 3.24 | 100 nM | 20.9 | 10.5 | 2.91 | inactive | inactive | 25.9 | inactive | 17.2 | inactive | 8.33 | 93.3 nM | 90% | 2.7 | 8.88 | 90 nM | 90 nM | inactive | fold change (FC) [8]: 4.19; Activity [30]: Non-toxic; fold change (FC) [10]: 3.56; Selectivity Index [12]: >=3300; inhibition [13]: 58%; fold change (FC) [14]: 1.55; fold change (FC) [16]: 5.95; inhibition [31]: Active; fold change (FC) [21]: 2.21; inhibition [26]: 71%; fold change (FC) [28]: 10.2 |
